Kir21 inh – inhibitors of mouse Kir2.1 inward-rectifier potassium channel; hit rate 0.85% among 310,000; Inward rectifier potassium channel 2 (Mus musculus), P35561; HEK293-Kir2.1, FluxOR thallium flux fluorescence; hits give low values; B-score at 10 µM;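 active means fluorescence ratio B-score at or below minus 3 SD of library scores, with starting-brightness B-score within 2 SD, cut at about -4.2 in these data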;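 further: channel flux triggered by added potassium and thallium sulfate stimulus; B-score of peak minus minimum fluorescence over baseline after thallium stimulus; more negative B-score means stronger Kir2.1 block with less thallium influx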
TRPC4 block – inhibitors of mouse TRPC4 channel, primary screen, Fluo4 calcium, HEK293 TRPC4beta/mu-opioid cells; hit rate 0.39% among 300,000; DAMGO-evoked Fluo4 calcium flux; hits give low values; B-score at 10 µM; Short transient receptor potential channel 4 (Mus musculus), Q9QUQ5;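 active means B-score over 3 SD under the library average, no early fluorescence shift, positive overall ratio signal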
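Assay system: Stable TRPC4beta/mu-opioid receptor HEK293 cells | Reagent: DAMGO in two steps, submaximal then maximal | Compound dosing: Single concentration per test compound | Signal: Fluo4 Ca2+ flux fluorescence | Evaluation: Per-well B score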
TRPC4 act – activators of mouse TRPC4 channel, primary screen, Fluo4 calcium, HEK293 TRPC4beta/mu-opioid cells; Short transient receptor potential channel 4 (Mus musculus), Q9QUQ5; Fluo4 calcium fluorescence; hits give high values; B-score at 10 µM; hit rate 0.49% among 310,000;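 active means B-score above 5 SD of library B-scores, and initial fluorescence ratio not above library mean plus 5 SD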;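 further: positive B-score marks a calcium rise read as TRPC4 activation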
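System – HEK293 cells stably co-expressing mouse TRPC4beta and mu-opioid receptor · Signal – Fluo4 calcium-sensitive dye fluorescence, kinetic, 1 Hz baseline · Benchmarks – buffer (low) and maximal DAMGO (high) · Read-out – B score of integrated fluorescence ratio per well · Incubation – dye loading 45 min room temperature, 110 s kinetic read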
TRPC6 inhibitor – mouse TRPC6 channel inhibitors, primary screen, cell-based, HEK293, membrane potential dye. Short transient receptor potential channel 6 (Mus musculus), Q61143. ACh-evoked depolarization; hits give low values. B-score at 10 µM. hit rate 1.1% among 310,000. AID 2553, 2010;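 active means B-score under library mean minus 3 SD, initial fluorescence not abnormally high, positive integrated signal ratio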;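 further: B-score derived from integrated fluorescence ratio over the kinetic read; more negative B-score means stronger inhibition of depolarization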
Target sequence (Q61143 whole entry, looked up): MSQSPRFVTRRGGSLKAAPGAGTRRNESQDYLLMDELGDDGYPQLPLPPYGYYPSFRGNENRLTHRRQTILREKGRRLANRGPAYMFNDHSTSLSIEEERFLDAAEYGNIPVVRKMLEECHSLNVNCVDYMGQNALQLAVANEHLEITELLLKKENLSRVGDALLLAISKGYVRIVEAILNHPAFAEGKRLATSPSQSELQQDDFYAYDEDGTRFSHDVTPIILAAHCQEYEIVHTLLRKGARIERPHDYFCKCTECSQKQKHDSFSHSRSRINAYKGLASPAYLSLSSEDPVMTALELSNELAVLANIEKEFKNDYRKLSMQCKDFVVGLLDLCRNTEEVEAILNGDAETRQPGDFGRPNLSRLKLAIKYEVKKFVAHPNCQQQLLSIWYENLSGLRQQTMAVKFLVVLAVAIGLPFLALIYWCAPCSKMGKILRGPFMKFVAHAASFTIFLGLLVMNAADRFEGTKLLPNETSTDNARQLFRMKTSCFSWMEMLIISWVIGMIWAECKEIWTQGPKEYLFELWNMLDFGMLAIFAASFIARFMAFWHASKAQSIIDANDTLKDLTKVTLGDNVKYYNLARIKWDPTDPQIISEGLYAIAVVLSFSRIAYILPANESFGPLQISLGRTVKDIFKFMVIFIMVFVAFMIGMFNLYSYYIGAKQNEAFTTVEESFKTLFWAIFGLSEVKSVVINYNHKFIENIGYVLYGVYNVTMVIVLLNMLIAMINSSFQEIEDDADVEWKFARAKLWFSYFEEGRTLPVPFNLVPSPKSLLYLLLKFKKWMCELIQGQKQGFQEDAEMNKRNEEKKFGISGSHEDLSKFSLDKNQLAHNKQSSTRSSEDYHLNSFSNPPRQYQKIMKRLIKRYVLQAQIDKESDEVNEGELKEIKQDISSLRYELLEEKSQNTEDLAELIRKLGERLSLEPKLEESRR
TRPC4 potent – positive allosteric modulators of TRPC4, primary screen, cell-based, mouse TRPC4beta, HEK293 mu-opioid, Fluo-4 calcium | AID 2227, 2009 | hit rate 0.42% among 310,000 | Short transient receptor potential channel 4 (Mus musculus), Q9QUQ5 | B-score at 10 µM | DAMGO EC20, Fluo-4 Ca2+ flux; hits give high values;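 active means B-score of calcium response area above 5 SD of library B-scores, with initial fluorescence ratio within 5 SD of library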;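 further: B-score of integrated fluorescence ratio over time as area under calcium response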
TRPC6 act – mouse TRPC6 channel activators, primary screen, cell-based, HEK293, membrane potential dye; Short transient receptor potential channel 6 (Mus musculus), Q61143; B-score at 10 µM; HEK293-TRPC6 membrane potential dye fluorescence; hits give high values; hit rate 0.13% among 310,000;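 active means B-score of the integrated fluorescence ratio above library mean plus 3 SD, and starting fluorescence ratio within library mean plus 5 SD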;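 further: higher score means more depolarization so channel activation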
HEK293 MPD ctr – parental HEK293 membrane potential modulation, confirmation, counter-screen for TRPC6 modulator project, cell-based; shares compounds with TRPC6 inhibitor; membrane potential dye fluorescence; membrane potential signal change, % at 10 µM; hit rate 51% among 2,400;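 active means membrane potential signal moves up or down beyond 5 SD from buffer-only wells, on both duplicate plates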
HEK293 MPD ctr 2 – parental HEK293 nonspecific activity of TRPC6 modulators, second screen. membrane potential dye fluorescence; after compound, maximal acetylcholine stimulation. hit rate 14% among 2,400. AID 488926. inhibition, % at 10 µM. shares compounds with TRPC6 inhibitor;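 active means membrane potential signal drops by more than 5 SD from the mean control signal, in both duplicate plates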;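 further: plate controls were acetylcholine ECmax control wells for no effect and buffer only wells for full effect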
TRPC4 ctr mod – TRPC4 modulation by TRPC6 hit compounds, confirmation, selectivity assay for TRPC6 modulator project, cell-based, HEK293 TRPC4/mu-opioid, membrane potential dye, mouse | shares compounds with TRPC6 inhibitor | membrane potential fluorescence | percent change from control (negative = decrease, positive = increase), % at 10 µM | hit rate 69% among 2,400;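 active means membrane potential signal moved up or down beyond 5 SD of buffer control wells, in both duplicate plates, actives on both sides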;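 further: plate controls were assay buffer wells for no effect and DAMGO maximal-effect wells for full effect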
TRPC4/MOR inh 2 – mouse TRPC4 off-target activity of TRPC6 modulators, second screen; shares compounds with TRPC6 inhibitor; HEK293 TRPC4/mu-opioid, membrane potential dye fluorescence; stimulated with maximal-effect DAMGO; inhibition, % at 10 µM; hit rate 55% among 2,400; AID 488928;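 active means drop in membrane potential signal beyond 5 SD of the control wells in both duplicate plates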;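 further: TRPC4 counter screen for TRPC6 hits run under conditions tuned for TRPC6 not TRPC4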
TRPC6 inh conf – mouse TRPC6 channel inhibitors, confirmation, HEK293 cells, membrane potential dye, duplicate | shares compounds with TRPC6 inhibitor | ACh-evoked depolarization | inhibition, % at 10 µM | hit rate 43% among 3,300 | AID 488960, 2010;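 active means fluorescence ratio falls more than 5 SD below the full-stimulation control mean, in both duplicate runs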;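 further: integrated fluorescence ratio of peak minus minimum over baseline after agonist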
TRPC6 act confirm – mouse TRPC6 channel activators, confirmation, HEK293 cells, membrane potential dye, duplicate | shares compounds with TRPC6 inhibitor | HEK293-TRPC6 membrane potential dye fluorescence, FDSS | activation, % at 10 µM | hit rate 11% among 2,800;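 active means ratio signal rise beyond 5 SD above unstimulated control wells' mean, seen in both duplicate runs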;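 further: plate controls were buffer EC0 wells for no effect and acetylcholine ECmax response for full effect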
* hit, by the source's call. The list is not random: actives were taken first. Their share in the collection is about 2.9%.

Screening CC(O)(C#CCN1CCOCC1)c1ccccc1 (stereo unspecified) returned Kir21 inh 0.46, TRPC4 block inactive, TRPC4 act inactive, TRPC6 inhibitor inactive, TRPC4 potent inactive and TRPC6 act inactive.
Screening COc1cccc(NS(=O)(=O)c2ccc3[nH]cc(C(=O)NC4CC4)c(=O)c3c2)c1 returned Kir21 inh -3.82, TRPC4 block inactive, TRPC4 act inactive, TRPC6 inhibitor -8.87*, TRPC4 potent inactive, TRPC6 act 14.3*, HEK293 MPD ctr inactive, HEK293 MPD ctr 2 inactive, TRPC4 ctr mod inactive, TRPC4/MOR inh 2 inactive, TRPC6 inh conf 58.0%* and TRPC6 act confirm 90.5%*.
O=c1oc2ccccc2c(N2CCCCC2)c1CN1CCCCC1 was read as Kir21 inh 1.97, TRPC4 block inactive, TRPC4 act inactive, TRPC6 inhibitor -5.13*, TRPC4 potent inactive, TRPC6 act inactive, HEK293 MPD ctr 106.5%*, HEK293 MPD ctr 2 inactive, TRPC4 ctr mod 25.5%*, TRPC4/MOR inh 2 inactive and TRPC6 inh conf inactive.
Screening COC(=O)c1[nH]c2ccc(C)cc2c1NC(=O)CCN1CCN(C2CCCCC2)CC1 returned Kir21 inh 0.04, TRPC4 block inactive, TRPC4 act inactive, TRPC6 inhibitor inactive, TRPC4 potent inactive and TRPC6 act inactive.
For O=C(COc1ccc(Br)cc1CNC1CCCCC1)NCCc1ccccc1 the results were Kir21 inh -4.2, TRPC4 block inactive, TRPC4 act inactive, TRPC6 inhibitor -5.07*, TRPC4 potent inactive, TRPC6 act inactive, HEK293 MPD ctr 212.5%*, HEK293 MPD ctr 2 inactive, TRPC4 ctr mod 41.0%*, TRPC4/MOR inh 2 62.0%* and TRPC6 inh conf inactive.
For COC(=O)c1ccc(/C=N/OCC(=O)NC2CCCC(C)C2C)cc1 (stereo unspecified) the results were Kir21 inh -1.82, TRPC4 block inactive, TRPC4 act inactive, TRPC6 inhibitor inactive, TRPC4 potent inactive and TRPC6 act inactive.
Cc1ccc(COc2ccc(/C=N/O)cc2)cc1 was read as Kir21 inh -1.46, TRPC4 block inactive, TRPC4 act inactive, TRPC6 inhibitor inactive, TRPC4 potent inactive and TRPC6 act inactive.
COC(=O)c1[nH]c2ccccc2c1NC(=O)CN1CCN(Cc2ccc3c(c2)OCO3)CC1 was read as Kir21 inh 1.04, TRPC4 block inactive, TRPC4 act inactive, TRPC6 inhibitor -5.62*, TRPC4 potent inactive, TRPC6 act inactive, HEK293 MPD ctr inactive, HEK293 MPD ctr 2 inactive, TRPC4 ctr mod inactive, TRPC4/MOR inh 2 66.0%*, TRPC6 inh conf 57.0%* and TRPC6 act confirm inactive.
For COc1ccc(N2CCN(C(=O)c3ccc(N(C)S(=O)(=O)c4ccc(OC)cc4)cc3)CC2)cc1 the results were Kir21 inh 0.81, TRPC4 block inactive, TRPC4 act inactive, TRPC6 inhibitor inactive, TRPC4 potent inactive and TRPC6 act inactive.
`Cc1ccc(-n2ncc(C(=O)N3CCN(C(=O)c4ccco4)CC3)c2-n2cccc2)cc1` gave Kir21 inh -0.86, TRPC4 block inactive, TRPC4 act inactive, TRPC6 inhibitor -5.26*, TRPC4 potent inactive, TRPC6 act inactive, HEK293 MPD ctr inactive, HEK293 MPD ctr 2 inactive, TRPC4 ctr mod 9.0%*, TRPC4/MOR inh 2 inactive and TRPC6 inh conf 59.0%*.
`CCC[N+]1(CC#CCC(c2ccccc2)c2ccccc2)CCCCC1` gave Kir21 inh -4.16, TRPC4 block inactive, TRPC4 act inactive, TRPC6 inhibitor -5.21*, TRPC4 potent inactive, TRPC6 act inactive, HEK293 MPD ctr inactive, HEK293 MPD ctr 2 inactive, TRPC4 ctr mod 11.5%*, TRPC4/MOR inh 2 inactive, TRPC6 inh conf 42.0%* and TRPC6 act confirm inactive.
For COc1ccc(NS(=O)(=O)c2cccc(C(=O)O)c2)cc1 the results were Kir21 inh 0.24, TRPC4 block inactive, TRPC4 act inactive, TRPC6 inhibitor -5.39*, TRPC4 potent inactive, TRPC6 act inactive, HEK293 MPD ctr inactive, HEK293 MPD ctr 2 inactive, TRPC4 ctr mod inactive, TRPC4/MOR inh 2 inactive, TRPC6 inh conf inactive and TRPC6 act confirm inactive.
For CC(C)C(O)(C#CCN1CCCC1)c1ccccc1 (stereo unspecified) the results were Kir21 inh -1.07, TRPC4 block inactive, TRPC4 act inactive, TRPC6 inhibitor -5.94*, TRPC4 potent inactive, TRPC6 act inactive, HEK293 MPD ctr inactive, HEK293 MPD ctr 2 64.5%*, TRPC4 ctr mod 11.0%*, TRPC4/MOR inh 2 inactive and TRPC6 inh conf 67.5%*.
N#C/C(=C/c1ccc(N2CCCCC2)o1)C(=O)Nc1ccc2ccccc2c1 was read as Kir21 inh 0.13, TRPC4 block inactive, TRPC4 act inactive, TRPC6 inhibitor inactive, TRPC4 potent inactive, TRPC6 act 79.7*, HEK293 MPD ctr 844.0%*, HEK293 MPD ctr 2 inactive, TRPC4 ctr mod 233.0%*, TRPC4/MOR inh 2 inactive, TRPC6 inh conf inactive and TRPC6 act confirm 274.0%*.

Bioassay records (PubChem BioAssay)
